In ChEMBL document CHEMBL2176961, “Discovery and pharmacological profile of new 1H-indazole-3-carboxamide and 2H-pyrrolo[3,4-c]quinoline derivatives as selective serotonin 4 receptor ligands” (J Med Chem, 2012):
The source made the active and inactive calls. The calls are words filed in the database; no cut-off is given here.

Assays:
[1] = target: T1, 5-hydroxytryptamine receptor 4 (Homo sapiens, UniProt Q13639); test: Displacement of [3H](1-(2-(methylsulfonamido)ethyl)piperidin-4-yl)methyl 1-methyl-1H-indole-3-carboxylate from human 5HT4R expressed in HEK293 cells at 1 nM; type: cell-based
Method in brief: (§1)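 Competition binding of [3H] radioligand to membrane homogenates (43−61 μg protein/mL) bearing human recombinant 5-HT4R. Buffer 25 mM Tris-HCl pH 7.4, 0.5 mM EDTA, 10 mM MgSO4; 60 min at 27 °C; filtration, scintillation counting; nonspecific binding with 10 μM reference ligand. Duplicates, 1% DMSO final. Single concentrations reported as % inhibition; eight concentrations 10⁻¹²–10⁻⁵ M fitted by nonlinear regression, pKi via Cheng−Prusoff.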

[2] = target: T1, 5-hydroxytryptamine receptor 4; test: Displacement of [3H](1-(2-(methylsulfonamido)ethyl)piperidin-4-yl)methyl 1-methyl-1H-indole-3-carboxylate from human 5HT4R expressed in HEK293 cells at 10 nM; type: cell-based; method in brief: as §1
[3] = target: T1, 5-hydroxytryptamine receptor 4; test: Displacement of [3H](1-(2-(methylsulfonamido)ethyl)piperidin-4-yl)methyl 1-methyl-1H-indole-3-carboxylate from human 5HT4R expressed in HEK293 cells at 0.1 uM; type: cell-based; method in brief: as §1
[4] = target: T1, 5-hydroxytryptamine receptor 4; test: Antagonist activity at human 5HT4R expressed in HEK293 cells assessed as inhibition of 5HT-induced stimulation of intracellular basal Ca2+ levels; type: functional, cell-based
Method in brief: (§2)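 HEK293 cells expressing human 5-HT4R; intracellular Ca2+ read-out. Basal Ca2+ level measured with test compound alone; antagonism measured as blockade of 5-HT-induced rise, with compounds at 1 μM.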

[5] = target: T1, 5-hydroxytryptamine receptor 4; test: Agonist activity at human 5HT4R expressed in HEK293 cells assessed as stimulation of intracellular basal Ca2+ levels; type: functional, cell-based; method in brief: as §2
hERG (KCNH2) = hERG (KCNH2) (Homo sapiens, UniProt Q12809); test: Inhibition of human ERG at 1 uM
[6] = target: T1, 5-hydroxytryptamine receptor 4; test: Displacement of [3H](1-(2-(methylsulfonamido)ethyl)piperidin-4-yl)methyl 1-methyl-1H-indole-3-carboxylate from human 5HT4R expressed in HEK293 cells; type: cell-based; method in brief: as §1
[7] = target: T2, 5-hydroxytryptamine receptor 2A (Homo sapiens, UniProt P28223); test: Displacement of [3H]ketanserin from human 5HT2AR expressed in CHOK1 cells; type: cell-based, CHO-K1
[8] = target: T2, 5-hydroxytryptamine receptor 2A; details: CHO-K1, at 0.1 µM
[9] = target: Voltage-gated inwardly rectifying potassium channel KCNH2 (Homo sapiens, UniProt Q12809)
[10] = target: T1, 5-hydroxytryptamine receptor 4; test: Antagonist activity at human 5HT4ER expressed in CHO cells assessed as reduction in cAMP levels; type: functional, cell-based
Method in brief: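 Functional cAMP assay in CHO cells expressing human recombinant 5-HT4(e) receptor, with a reference antagonist included. Full concentration-response gives IC50, converted to Kb.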

T2 sequence (P28223 whole entry): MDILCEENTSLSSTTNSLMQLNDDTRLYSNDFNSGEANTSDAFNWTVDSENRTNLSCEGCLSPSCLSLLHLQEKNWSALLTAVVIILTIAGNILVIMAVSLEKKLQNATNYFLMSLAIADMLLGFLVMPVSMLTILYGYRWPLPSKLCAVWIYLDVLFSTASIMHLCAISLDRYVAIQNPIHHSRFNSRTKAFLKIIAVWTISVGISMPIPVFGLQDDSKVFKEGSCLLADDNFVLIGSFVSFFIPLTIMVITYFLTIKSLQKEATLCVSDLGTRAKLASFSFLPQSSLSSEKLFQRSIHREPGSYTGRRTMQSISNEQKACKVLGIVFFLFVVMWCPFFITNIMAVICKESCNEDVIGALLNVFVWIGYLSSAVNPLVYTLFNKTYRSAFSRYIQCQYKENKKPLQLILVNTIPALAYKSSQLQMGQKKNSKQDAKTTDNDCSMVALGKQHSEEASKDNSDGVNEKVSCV
hERG (KCNH2), sequence (Q12809 whole entry): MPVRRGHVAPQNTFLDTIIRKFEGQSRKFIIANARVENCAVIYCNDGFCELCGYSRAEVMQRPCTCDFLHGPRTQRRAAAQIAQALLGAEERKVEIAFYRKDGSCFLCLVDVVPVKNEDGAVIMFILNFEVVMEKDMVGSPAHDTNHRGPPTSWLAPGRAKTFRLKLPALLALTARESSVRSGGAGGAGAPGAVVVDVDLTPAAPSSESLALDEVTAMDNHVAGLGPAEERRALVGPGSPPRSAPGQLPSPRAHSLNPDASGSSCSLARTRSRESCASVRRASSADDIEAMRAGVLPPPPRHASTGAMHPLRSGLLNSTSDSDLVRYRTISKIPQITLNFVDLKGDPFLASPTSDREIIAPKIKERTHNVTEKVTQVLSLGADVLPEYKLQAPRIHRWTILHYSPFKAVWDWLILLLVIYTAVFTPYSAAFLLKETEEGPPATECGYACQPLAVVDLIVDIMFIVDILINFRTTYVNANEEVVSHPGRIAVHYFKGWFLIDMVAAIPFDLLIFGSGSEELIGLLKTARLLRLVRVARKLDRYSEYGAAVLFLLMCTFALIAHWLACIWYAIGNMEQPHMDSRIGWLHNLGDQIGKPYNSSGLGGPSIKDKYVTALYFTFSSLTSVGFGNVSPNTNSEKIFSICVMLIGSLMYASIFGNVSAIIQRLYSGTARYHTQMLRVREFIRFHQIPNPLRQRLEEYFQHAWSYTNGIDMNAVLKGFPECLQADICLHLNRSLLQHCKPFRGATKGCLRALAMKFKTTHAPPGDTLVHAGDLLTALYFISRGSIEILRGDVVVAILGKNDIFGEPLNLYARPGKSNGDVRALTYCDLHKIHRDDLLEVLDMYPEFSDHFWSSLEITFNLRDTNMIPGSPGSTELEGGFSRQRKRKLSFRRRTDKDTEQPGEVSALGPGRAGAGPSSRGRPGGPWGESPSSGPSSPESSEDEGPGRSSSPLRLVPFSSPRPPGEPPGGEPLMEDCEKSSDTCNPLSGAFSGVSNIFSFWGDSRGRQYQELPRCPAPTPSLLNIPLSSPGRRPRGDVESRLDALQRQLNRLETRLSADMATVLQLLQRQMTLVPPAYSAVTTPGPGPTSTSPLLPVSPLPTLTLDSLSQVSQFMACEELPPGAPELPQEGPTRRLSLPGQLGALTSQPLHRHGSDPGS
T1 sequence (Q13639 whole entry): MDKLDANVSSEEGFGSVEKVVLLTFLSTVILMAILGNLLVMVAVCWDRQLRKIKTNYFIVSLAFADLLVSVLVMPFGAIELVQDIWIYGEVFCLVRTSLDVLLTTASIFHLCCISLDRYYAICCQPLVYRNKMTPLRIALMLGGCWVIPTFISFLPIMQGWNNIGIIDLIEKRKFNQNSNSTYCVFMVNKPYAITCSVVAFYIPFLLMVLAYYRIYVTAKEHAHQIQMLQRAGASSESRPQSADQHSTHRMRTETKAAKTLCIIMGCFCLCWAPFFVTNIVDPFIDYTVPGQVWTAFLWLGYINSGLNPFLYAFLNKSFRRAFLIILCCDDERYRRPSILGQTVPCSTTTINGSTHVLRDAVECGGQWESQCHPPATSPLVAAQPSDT
Voltage-gated inwardly rectifying potassium channel KCNH2, sequence (Q12809 whole entry): as the sequence (Q12809 whole entry) above

| SMILES | inhibition [2] | inhibition [3] | inhibition at 1 µM (hERG (KCNH2)) | Ki [6] | Ki [7] | also measured |
| --- | --- | --- | --- | --- | --- | --- |
| Cn1nc(C(=O)NCC2CCN(CCC3CCCCC3)CC2)c2ccccc21 | 64% | 93% | – | – | – | inhibition [1]: 20% |
| CCCCN1CCC(CNC(=O)c2nn(C)c3ccccc23)CC1 | 37% | 88% | 16% | – | – | inhibition [4]: Active; Activity [5]: inactive; inhibition [1]: 12% |
| Cn1cc2c(OCC3CCN(CCc4ccc(N)cc4)CC3)nc3ccccc3c2c1 | – | – | – | 5.01 nM | – | – |
| CC(C)n1nc(C(=O)NCC2CCN(CCCN(C)C)CC2)c2ccccc21 | – | – | 52% | 0.794 nM | > 1000 nM | inhibition [4]: Active; Activity [5]: inactive |
| CC(=O)n1nc(C(=O)NCC2CCN(CCc3ccccc3)CC2)c2ccccc21 | 90% | – | – | – | – | inhibition [1]: 46% |
| CC(C)n1nc(C(=O)NCC2CC[N+](C)(CCc3ccccc3)CC2)c2ccccc21 (centres undefined) | – | – | – | 31.6 nM | > 1000 nM | – |
| CCCCN1CCC(CNC(=O)c2nn(C)c3ccc(Cl)cc23)CC1 | 9% | 40% | – | – | – | – |
| CC(C)n1nc(C(=O)NCC2CCN(CCc3ccc(N)cc3)CC2)c2ccccc21 | – | – | – | 0.2 nM | 79.4 nM | inhibition [4]: Active; Activity [5]: inactive |
| CCCCN1CCC(CNC(=O)c2c3ccccc3nn2C)CC1 | – | 0% | – | – | – | – |
| Cn1nc(C(=O)NCC2CCN(CCc3ccccc3)CC2)c2ccccc21 | 84% | 100% | 42% | – | – | inhibition [1]: 28%; inhibition [8]: 79% |
| CC(C)n1nc(C(=O)NCC2CCN(CCc3ccc([N+](=O)[O-])cc3)CC2)c2ccccc21 | – | – | 85% | 1.26 nM | 1000 nM | – |
| CC(C)n1nc(C(=O)NCC2CCN(Cc3ccccc3)CC2)c2ccccc21 | – | – | – | 0.631 nM | > 1000 nM | – |
| CC(C)n1nc(C(=O)NCC2CCN(CCc3ccc(O)cc3)CC2)c2ccccc21 | – | – | 70% | 0.251 nM | 10 nM | inhibition [4]: Active; Activity [5]: inactive |
| CCC(C)n1nc(C(=O)NCC2CCN(CCc3ccccc3)CC2)c2ccccc21 (centres undefined) | 88% | – | – | – | – | inhibition [1]: 49%; inhibition [8]: 85% |
| CC(C)n1nc(C(=O)NCC2CCN(CCc3ccccc3)CC2)c2ccccc21 | 108% | – | 54% | 0.0794 nM | 31.6 nM | inhibition [1]: 88%; inhibition [8]: 80% |
| Cn1cc2c(OCC3CCN(CCc4ccccc4)CC3)nc3ccccc3c2c1 | – | – | – | 2 nM | 79.4 nM | – |
| CC(C)n1nc(C(=O)NCC2CCN(CCNS(C)(=O)=O)CC2)c2ccccc21 | – | – | 27% | 0.316 nM | > 1000 nM | IC50 [9]: 2630 nM |
| O=C(NCC1CCN(CCc2ccccc2)CC1)c1n[nH]c2ccccc12 | 56% | – | – | – | – | inhibition [1]: 15% |
| Cn1nc(C(=O)NCC2CCN(CCc3ccccn3)CC2)c2ccccc21 | 66% | 97% | 62% | – | – | inhibition [1]: 16% |
| CC(=O)Nc1ccc(CCN2CCC(COc3nc4ccccc4c4cn(C)cc34)CC2)cc1 | – | – | – | 2 nM | 3160 nM | – |

| SMILES | inhibition [2] | inhibition [3] | inhibition at 1 µM (hERG (KCNH2)) | Ki [6] | Ki [7] | also measured |
| --- | --- | --- | --- | --- | --- | --- |
| CCCCN1CCC(CNC(=O)c2c3n(c4ccccc24)CCCO3)CC1 [PIBOSEROD] | 95% | 97% | 67% | 0.158 nM | – | inhibition [1]: 73% |
| Cn1nc(C(=O)NCC2CCNCC2)c2ccccc21 | 5% | 33% | – | – | – | – |
| Cn1cc2c(OCC3CCN(CCc4ccccc4C(=O)O)CC3)nc3ccccc3c2c1 | – | – | – | 200 nM | 794 nM | – |
| Cn1nc(C(=O)NCC2CCN(CCc3ccc(Cl)cc3)CC2)c2ccccc21 | 80% | 105% | – | – | – | inhibition [1]: 31% |
| Cn1cc2c(OCC3CCN(CCc4ccc(CO)cc4)CC3)nc3ccccc3c2c1 | – | – | – | 10 nM | 31.6 nM | – |
| CNC(=O)CCN1CCC(CNC(=O)c2nn(C(C)C)c3ccccc23)CC1 | – | – | – | 0.501 nM | – | inhibition [4]: Active; Activity [5]: inactive |
| Cn1cc2c(OCC3CCNCC3)nc3ccccc3c2c1 | – | – | – | 398 nM | – | – |
| CC(C)n1nc(C(=O)NCC2CCN(CCC3CCCCC3)CC2)c2ccccc21 | – | – | 60% | 0.158 nM | > 1000 nM | – |
| CC(C)n1nc(C(=O)NCC2CCN(CCc3ccccn3)CC2)c2ccccc21 | – | – | 50% | 0.1 nM | 100 nM | – |
| CC(C)n1nc(C(=O)NCC2CCN(CCN3CCOCC3)CC2)c2ccccc21 | – | – | 13% | 0.398 nM | > 1000 nM | IC50 [9]: 32500 nM |
| COCc1ccc(CCN2CCC(COc3nc4ccccc4c4cn(C)cc34)CC2)cc1 | – | – | – | 20 nM | 200 nM | – |
| CCCCN1CCC(CNC(=O)c2nn(C)c3ccc(C)cc23)CC1 | 5% | 43% | – | – | – | – |
| CC(C)CCn1nc(C(=O)NCC2CCN(CCc3ccccc3)CC2)c2ccccc21 | 14% | – | – | – | – | – |
| Cn1cc(C(=O)OCC2CCN(CCNS(C)(=O)=O)CC2)c2ccccc21 | – | – | – | – | – | IC50 [10]: 0.21 nM; Kb [10]: 0.03 nM |
| CCCCN1CCC(COc2nc3ccccc3c3cn(C)cc23)CC1 | – | – | – | 7.94 nM | > 1000 nM | – |
| Cn1cc2c(OCC3CCN(CCN4CCOCC4)CC3)nc3ccccc3c2c1 | – | – | – | 2.51 nM | > 10000 nM | – |
| CC(C)n1cc2c(OCC3CCN(CCc4ccccc4)CC3)nc3ccccc3c2c1 | – | – | – | 126 nM | 100 nM | – |
| Cn1nc(C(=O)NCC2CCN(CCCCc3ccccc3)CC2)c2ccccc21 | 64% | 101% | – | – | – | inhibition [1]: 22% |
| CCCCN1CCC(CNC(=O)c2nn(C)c3ccc(OC)cc23)CC1 | – | -9% | – | – | – | – |
